Data published in ChEMBL document CHEMBL1150331, “Preparation of piperazine derivatives as 5-HT7 receptor antagonists” (Bioorg Med Chem, 2008).

Assays:
[1] = target: 5-hydroxytryptamine receptor 6 (Homo sapiens, UniProt P50406); experiment: Displacement of [3H]LSD from human 5HT6 receptor expressed in HeLa cells; type: cell-based
How it was run: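 HeLa-cell membranes with 1.8 nM [3H]LSD in 0.25 mL 50 mM Tris·HCl pH 7.4, 10 mM MgCl2, 0.5 mM EDTA. Incubated 60 min at 37 °C. Terminated by filtration through GF/C filters presoaked in 0.3% polyethylenimine. Methiothepin used for nonspecific binding.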

[2] = target: 5-hydroxytryptamine receptor 2A (Homo sapiens, UniProt P28223); experiment: Displacement of [3H]ketanserin from human recombinant 5HT2A receptor expressed in CHOK1 cell membrane; type: cell membranes, CHO-K1
How it was run: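 Frozen membranes with 1 nM [3H]ketanserin in 50 mM Tris·HCl pH 7.4. Incubated 15 min at 37 °C. Harvested onto GF/C filters presoaked in 0.05% Brij. Nonspecific binding defined with mianserin.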

[3] = target: T1, 5-hydroxytryptamine receptor 2C (Homo sapiens, UniProt P28335); experiment: Displacement of [3H]mesulergine from human recombinant 5HT2C receptor expressed in CHOK1 cell membrane; type: cell membranes, CHO-K1
T1 sequence (P28335 whole entry): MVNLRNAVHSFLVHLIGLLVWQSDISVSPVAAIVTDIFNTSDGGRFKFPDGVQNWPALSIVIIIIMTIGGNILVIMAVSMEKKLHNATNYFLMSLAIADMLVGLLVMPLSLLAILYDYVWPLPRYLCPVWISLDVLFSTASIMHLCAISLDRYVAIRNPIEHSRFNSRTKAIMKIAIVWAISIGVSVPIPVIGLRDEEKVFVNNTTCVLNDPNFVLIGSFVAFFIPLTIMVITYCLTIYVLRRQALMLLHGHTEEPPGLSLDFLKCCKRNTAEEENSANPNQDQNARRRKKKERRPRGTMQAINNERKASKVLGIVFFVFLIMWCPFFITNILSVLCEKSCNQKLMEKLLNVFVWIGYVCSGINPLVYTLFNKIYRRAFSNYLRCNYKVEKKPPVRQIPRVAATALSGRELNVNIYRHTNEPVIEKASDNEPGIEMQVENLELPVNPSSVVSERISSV
How it was run: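 Frozen membranes with 1 nM [3H]mesulergine in 50 mM Tris·HCl pH 7.7 containing 0.1% ascorbic acid and pargyline. Incubated 30 min at 37 °C. Stopped by rapid filtration through GF/C filters presoaked in 1% BSA. Nonspecific binding defined with mianserin.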

[4] = target: T2, 5-hydroxytryptamine receptor 1A (Homo sapiens, UniProt P08908); experiment: Displacement of [3H]8-OH-DPAT from human recombinant 5HT1A receptor expressed in CHOK1 cell membrane; type: cell membranes, CHO-K1
T2 sequence (P08908 whole entry): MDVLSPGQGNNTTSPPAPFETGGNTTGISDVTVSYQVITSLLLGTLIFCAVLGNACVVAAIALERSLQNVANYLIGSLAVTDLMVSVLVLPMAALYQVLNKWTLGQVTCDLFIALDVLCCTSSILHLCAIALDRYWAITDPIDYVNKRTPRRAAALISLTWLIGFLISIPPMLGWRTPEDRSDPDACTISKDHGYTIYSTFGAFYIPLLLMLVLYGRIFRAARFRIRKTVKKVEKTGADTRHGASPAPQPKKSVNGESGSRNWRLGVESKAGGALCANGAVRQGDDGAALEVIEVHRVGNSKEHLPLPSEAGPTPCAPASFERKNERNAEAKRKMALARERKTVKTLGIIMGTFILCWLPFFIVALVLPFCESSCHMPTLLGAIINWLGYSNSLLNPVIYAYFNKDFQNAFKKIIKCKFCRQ
How it was run: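 Radioligand 0.5 nM [3H]8-OH-DPAT with receptor membranes in 0.25 mL 50 mM Tris·HCl pH 7.4, 1 mM EDTA, 2.5 mM MgCl2. Incubated 30 min at 37 °C. Stopped by rapid filtration on GF/C filters presoaked in 0.3% polyethylenimine, then scintillation counted. Nonspecific binding defined with methiothepin.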

[5] = target: 5-hydroxytryptamine receptor 7 (Homo sapiens, UniProt P34969); experiment: Displacement of [3H]LSD from human recombinant 5HT7 receptor expressed in CHO cell membrane; type: cell membranes
How it was run: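 Membranes incubated with 3 nM [3H]LSD in 0.25 mL 50 mM Tris·HCl pH 7.4, 10 mM MgCl2, 0.5 mM EDTA, 90 min at 27 °C. Filtered on GF/C presoaked in 0.3% PEI and counted. Nonspecific binding with 0.5 uM methiothepin. 7-8 concentrations tested in duplicate, three assays. IC50 from nonlinear regression.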

Sequence of 5-hydroxytryptamine receptor 6 (P50406 whole entry): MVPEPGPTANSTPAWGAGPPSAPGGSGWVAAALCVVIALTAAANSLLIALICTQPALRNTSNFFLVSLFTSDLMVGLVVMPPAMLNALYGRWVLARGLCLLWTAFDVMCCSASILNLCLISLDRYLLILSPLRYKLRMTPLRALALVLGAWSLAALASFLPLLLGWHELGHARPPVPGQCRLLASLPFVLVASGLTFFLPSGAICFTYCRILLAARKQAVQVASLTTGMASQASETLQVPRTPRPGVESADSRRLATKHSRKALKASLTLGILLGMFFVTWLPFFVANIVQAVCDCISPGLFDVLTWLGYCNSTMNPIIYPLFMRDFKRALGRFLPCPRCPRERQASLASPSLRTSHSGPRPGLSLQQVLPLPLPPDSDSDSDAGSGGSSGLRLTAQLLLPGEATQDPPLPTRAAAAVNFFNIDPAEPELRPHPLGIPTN
Sequence of 5-hydroxytryptamine receptor 7 (P34969 whole entry): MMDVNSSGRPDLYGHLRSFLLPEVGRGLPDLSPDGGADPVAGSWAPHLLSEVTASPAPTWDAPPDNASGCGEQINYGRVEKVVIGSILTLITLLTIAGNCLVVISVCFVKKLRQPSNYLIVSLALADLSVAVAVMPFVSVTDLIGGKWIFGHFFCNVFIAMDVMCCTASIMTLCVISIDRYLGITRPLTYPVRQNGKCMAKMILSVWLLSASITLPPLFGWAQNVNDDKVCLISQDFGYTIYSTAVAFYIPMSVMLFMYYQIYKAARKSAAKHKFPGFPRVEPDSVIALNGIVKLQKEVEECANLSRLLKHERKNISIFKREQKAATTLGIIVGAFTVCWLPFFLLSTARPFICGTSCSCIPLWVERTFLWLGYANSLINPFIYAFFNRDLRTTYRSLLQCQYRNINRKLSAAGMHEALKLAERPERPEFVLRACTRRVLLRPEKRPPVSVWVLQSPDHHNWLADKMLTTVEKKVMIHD
Sequence of 5-hydroxytryptamine receptor 2A (P28223 whole entry): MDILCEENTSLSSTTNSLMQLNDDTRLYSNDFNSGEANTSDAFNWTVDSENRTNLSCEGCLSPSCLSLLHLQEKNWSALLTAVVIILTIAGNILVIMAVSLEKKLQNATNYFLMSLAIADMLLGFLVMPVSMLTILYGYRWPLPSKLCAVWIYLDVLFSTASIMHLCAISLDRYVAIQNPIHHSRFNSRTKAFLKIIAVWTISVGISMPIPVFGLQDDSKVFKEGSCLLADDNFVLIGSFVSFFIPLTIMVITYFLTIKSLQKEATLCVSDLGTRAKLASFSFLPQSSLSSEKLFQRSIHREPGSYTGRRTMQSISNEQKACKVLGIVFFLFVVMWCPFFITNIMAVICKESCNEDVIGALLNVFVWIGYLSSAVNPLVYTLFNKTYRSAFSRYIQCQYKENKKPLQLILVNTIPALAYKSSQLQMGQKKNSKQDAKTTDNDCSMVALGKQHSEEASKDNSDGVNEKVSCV

Compound | IC50 [1] | IC50 [2] | IC50 [3] | IC50 [4] | IC50 [5]
COc1ccc(S(=O)(=O)NCCCN2CCN(c3ccccc3OC)CC2)cc1 | > 10000 nM | 5170 nM | 9670 nM | 272 nM | –
COc1ccc(S(=O)(=O)NCCCN2CCN(c3ccc(Cl)c(Cl)c3)CC2)cc1 | – | – | – | – | 103 nM
O=S(=O)(NCCCN1CCN(Cc2ccccc2)CC1)c1ccccc1 | – | – | – | – | 949 nM
COc1ccc(S(=O)(=O)NC(C)CCN2CCN(c3ccccc3OC)CC2)cc1 (stereo not given) | – | – | – | – | 580 nM
COc1cccc(N2CCN(CCCNS(=O)(=O)c3ccc4ccccc4c3)CC2)c1 | – | – | – | – | 223 nM
COc1ccc(S(=O)(=O)NCCCN2CCN(c3cccc(C(F)(F)F)c3)CC2)cc1 | 2840 nM | 352 nM | 57 nM | 44 nM | 89 nM
COc1ccc(S(=O)(=O)NCCCN2CCN(c3ccc([N+](=O)[O-])cc3)CC2)cc1 | – | – | – | – | > 10000 nM
COc1ccc(S(=O)(=O)NCCCN2CCN(c3cccc(OC)c3)CC2)cc1 | – | – | – | – | 339 nM
COc1ccc(N2CCN(CCCNS(=O)(=O)c3ccc(OC)cc3)CC2)cc1 | – | – | – | – | 9310 nM
COc1ccc(S(=O)(=O)NCCCN2CCN(c3ccc(F)cc3)CC2)cc1 | > 10000 nM | 74 nM | 4890 nM | 39 nM | 47 nM
COc1ccc(N2CCN(CCCNS(=O)(=O)c3ccc4ccccc4c3)CC2)cc1 | – | – | – | – | 3240 nM
O=S(=O)(NCCCN1CCN(c2ccccc2F)CC1)c1ccc2ccccc2c1 | – | – | – | – | 140 nM
O=S(=O)(NCCCN1CCN(Cc2ccccc2)CC1)c1ccc2ccccc2c1 | – | – | – | – | 476 nM
O=S(=O)(NCCCN1CCN(c2ccc(Cl)c(Cl)c2)CC1)c1ccc2ccccc2c1 | 768 nM | 19 nM | 215 nM | 215 nM | 124 nM
COc1ccc(S(=O)(=O)NC(C)CCN2CCN(c3cccc(C(F)(F)F)c3)CC2)cc1 (stereo not given) | 6920 nM | 1820 nM | 1350 nM | 39 nM | 107 nM
O=S(=O)(NCCCN1CCN(c2ccc(F)cc2)CC1)c1ccc2ccccc2c1 | – | – | – | – | 53 nM
COc1ccc(S(=O)(=O)NCCCN2CCN(C(=O)c3ccco3)CC2)cc1 | – | – | – | – | > 10000 nM
O=S(=O)(NCCCN1CCN(c2cccc(C(F)(F)F)c2)CC1)c1ccc2ccccc2c1 | 1960 nM | 95 nM | 91 nM | 29 nM | 12 nM
COc1ccc(S(=O)(=O)NC(C)CCN2CCN(c3ccc(F)cc3)CC2)cc1 (stereo not given) | – | – | – | – | 373 nM
O=S(=O)(NCCCN1CCN(c2ccc(C(F)(F)F)cc2)CC1)c1ccc2ccccc2c1 | – | – | – | – | 567 nM
COc1ccc(S(=O)(=O)NC(C)CCN2CCN(c3ccccc3)CC2)cc1 (stereo not given) | – | – | – | – | 377 nM
COc1ccc(S(=O)(=O)NCCCN2CCN(c3ccc(C(C)=O)cc3)CC2)cc1 | – | – | – | – | > 10000 nM
COc1ccc(S(=O)(=O)NCCCN2CCN(C(=O)OCc3ccccc3)CC2)cc1 | – | – | – | – | > 10000 nM
COc1ccccc1N1CCN(CCCNS(=O)(=O)c2ccc3ccccc3c2)CC1 | 2630 nM | 85 nM | 241 nM | 4.6 nM | 20 nM
COc1ccc(S(=O)(=O)NCCCN2CCN(c3ccccc3F)CC2)cc1 | – | – | – | – | 289 nM
O=S(=O)(NCCCN1CCN(c2ccccc2)CC1)c1ccc2ccccc2c1 | – | – | – | – | 681 nM
COc1ccc(S(=O)(=O)NCCCN2CCN(c3ccc(C(F)(F)F)cc3)CC2)cc1 | – | – | – | – | 384 nM
COc1ccc(S(=O)(=O)NCCCN2CCN(c3ccccc3)CC2)cc1 | – | – | – | – | > 10000 nM
